≈ marks a conversion by molar mass, not a printed value. Calls of active or inactive are those of the source. The rule behind the calls is not given here.
Experiments:
SK-MEL = experiment: Cytotoxicity against human SK-MEL cells assessed as cell viability after 48 hrs by neutral red uptake assay; assay type: cell-based
How it was run: (§1)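 Neutral red uptake assay on human cancer lines (SK-MEL, KB, BT-549, SK-OV-3) and noncancerous mammalian cells (VERO, LLC-PK1). Highest tested concentration was 10 µg/mL.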

Candida albicans = experiment: Antifungal activity against Candida albicans assessed as growth inhibition; assay type: functional, organism-based
BT-549 = experiment: Cytotoxicity against human BT549 cells assessed as cell viability after 48 hrs by neutral red uptake assay; assay type: cell-based; details: bt-549, 48 h; how it was run: as §1
[1] = Selectivity index, ratio of cytotoxicity against pig LLC-PK1 cells to IC50 for Cryptococcus neoformans ATCC 90113; assay type: toxicity, cell-based; details: read-out: Selectivity Index
[2] = Selectivity index, ratio of cytotoxicity against human SK-MEL cells to IC50 for Cryptococcus neoformans ATCC 90113; assay type: toxicity, cell-based; details: read-out: Selectivity Index
Cryptococcus neoformans = experiment: Antifungal activity against Cryptococcus neoformans ATCC 90113 assessed as growth inhibition after 70-74 hrs by CLSI method; assay type: functional, organism-based; details: Cryptococcus neoformans, ATCC 90113; for IC50: read-out: IC50
[3] = Selectivity index, ratio of cytotoxicity against human BT549 cells to IC50 for Cryptococcus neoformans ATCC 90113; assay type: toxicity, cell-based, BT-549; details: read-out: Selectivity Index
KB = experiment: Cytotoxicity against human KB cells assessed as cell viability after 48 hrs by neutral red uptake assay; assay type: cell-based; how it was run: as §1
Aspergillus fumigatus = experiment: Antifungal activity against Aspergillus fumigatus assessed as growth inhibition; assay type: functional, organism-based
[4] = Selectivity index, ratio of cytotoxicity against african green monkey Vero cells to IC50 for Cryptococcus neoformans ATCC 90113; assay type: toxicity, cell-based; details: read-out: Selectivity Index
SK-OV-3 = experiment: Cytotoxicity against human SKOV3 cells assessed as cell viability after 48 hrs by neutral red uptake assay; assay type: cell-based; details: sk-ov-3, 48 h; how it was run: as §1
Nakaseomyces glabratus = experiment: Antifungal activity against Candida glabrata assessed as growth inhibition; assay type: functional, organism-based
Vero = experiment: Cytotoxicity against african green monkey Vero cells assessed as cell viability after 48 hrs by neutral red uptake assay; assay type: cell-based; details: chlorocebus sabaeus; how it was run: as §1
[5] = Selectivity index, ratio of cytotoxicity against human KB cells to IC50 for Cryptococcus neoformans ATCC 90113; assay type: toxicity, cell-based; details: read-out: Selectivity Index
Escherichia coli = experiment: Antibacterial activity against Escherichia coli ATCC 35218 assessed as growth inhibition after 16-20 hrs by CLSI method; assay type: functional, organism-based
LLC-PK1 = experiment: Cytotoxicity against pig LLC-PK1 cells assessed as cell viability after 48 hrs by neutral red uptake assay; assay type: cell-based, Sus scrofa; details: llc-pk1, 48 h; how it was run: as §1
[6] = Selectivity index, ratio of cytotoxicity against human SKOV3 cells to IC50 for Cryptococcus neoformans ATCC 90113; assay type: toxicity, cell-based, SK-OV-3; details: read-out: Selectivity Index
Pichia kudriavzevii = experiment: Antifungal activity against Candida krusei assessed as growth inhibition; assay type: functional, organism-based

| MIC (Cryptococcus neoformans) [µg/mL] | SMILES | Activity (SK-MEL) [µg/mL] | growth inhibition (GI) (Candida albicans) | Activity (BT-549) [µg/mL] | selectivity ratio [1] | selectivity ratio [2] | MFC (Cryptococcus neoformans) [µg/mL] | IC50 (Cryptococcus neoformans) [µg/mL] | selectivity ratio [3] | Activity (KB) [µg/mL] | growth inhibition (GI) (Aspergillus fumigatus) | selectivity ratio [4] | Activity (SK-OV-3) [µg/mL] | growth inhibition (GI) (Nakaseomyces glabratus) | Activity (Vero) [µg/mL] | selectivity ratio [5] | growth inhibition (GI) (Escherichia coli) | Activity (LLC-PK1) [µg/mL] | selectivity ratio [6] | growth inhibition (GI) (Pichia kudriavzevii) |
| --- | --- | --- | --- | --- | --- | --- | --- | --- | --- | --- | --- | --- | --- | --- | --- | --- | --- | --- | --- | --- |
| 2.5 (≈ 5.54 µM) | COC(=O)[C@H](CCCNC(=N)N)NC(=O)[C@@H](N)Cc1c[nH]c(-c2cccc3ccccc23)n1 | > 10 | inactive | > 10 | > 7.3 | > 7.3 | 2.5 (≈ 5.54 µM) | 1.38 (≈ 3.06 µM) | > 7.3 | > 10 | inactive | > 7.3 | > 10 | inactive | > 10 | > 7.3 | inactive | > 10 | > 7.3 | inactive |
| 5 (≈ 8.67 µM) | CC(C)(C)OC(=O)N[C@@H](Cc1c[nH]c(-c2ccccc2)n1)C(=O)N[C@@H](CCCNC(=N)N)C(=O)NCc1ccccc1 | > 10 | inactive | > 10 | > 3.9 | > 3.9 | 5 (≈ 8.67 µM) | 2.56 (≈ 4.44 µM) | > 3.9 | > 10 | inactive | > 3.9 | > 10 | inactive | > 10 | > 3.9 | inactive | > 10 | > 3.9 | inactive |
| 2.5 (≈ 5.25 µM) | N=C(N)NCCC[C@H](NC(=O)[C@@H](N)Cc1c[nH]c(-c2ccccc2)n1)C(=O)NCc1ccccc1 | > 10 | inactive | > 10 | > 8.2 | > 8.2 | 2.5 (≈ 5.25 µM) | 1.22 (≈ 2.56 µM) | > 8.2 | > 10 | inactive | > 8.2 | > 10 | inactive | > 10 | > 8.2 | inactive | > 10 | > 8.2 | inactive |
| 10 (≈ 16.5 µM) | COc1ccc(-c2nc(C[C@H](NC(=O)OC(C)(C)C)C(=O)N[C@@H](CCCNC(=N)N)C(=O)NCc3ccccc3)c[nH]2)cc1 | > 10 | inactive | > 10 | > 1.7 | > 1.7 | 10 (≈ 16.5 µM) | 5.77 (≈ 9.51 µM) | > 1.7 | > 10 | inactive | > 1.7 | > 10 | inactive | > 10 | > 1.7 | inactive | > 10 | > 1.7 | inactive |
| 10 (≈ 16.9 µM) | Cc1ccc(-c2nc(C[C@H](NC(=O)OC(C)(C)C)C(=O)N[C@@H](CCCNC(=N)N)C(=O)NCc3ccccc3)c[nH]2)cc1 | > 10 | inactive | > 10 | > 1.7 | > 1.7 | 10 (≈ 16.9 µM) | 6.04 (≈ 10.2 µM) | > 1.7 | > 10 | inactive | > 1.7 | > 10 | inactive | > 10 | > 1.7 | inactive | > 10 | > 1.7 | inactive |
| 2.5 (≈ 5.1 µM) | Cc1ccc(-c2nc(C[C@H](N)C(=O)N[C@@H](CCCNC(=N)N)C(=O)NCc3ccccc3)c[nH]2)cc1 | > 10 | inactive | > 10 | > 4.7 | > 4.7 | 2.5 (≈ 5.1 µM) | 2.11 (≈ 4.3 µM) | > 4.7 | > 10 | inactive | > 4.7 | > 10 | inactive | > 10 | > 4.7 | inactive | > 10 | > 4.7 | inactive |

The next lines start with the compound.

| SMILES | MIC (Cryptococcus neoformans) [µg/mL] | Activity (SK-MEL) [µg/mL] | growth inhibition (GI) (Candida albicans) | Activity (BT-549) [µg/mL] | selectivity ratio [1] | selectivity ratio [2] | MFC (Cryptococcus neoformans) [µg/mL] | IC50 (Cryptococcus neoformans) [µg/mL] | selectivity ratio [3] | Activity (KB) [µg/mL] | growth inhibition (GI) (Aspergillus fumigatus) | selectivity ratio [4] | Activity (SK-OV-3) [µg/mL] | growth inhibition (GI) (Nakaseomyces glabratus) | Activity (Vero) [µg/mL] | selectivity ratio [5] | growth inhibition (GI) (Escherichia coli) | Activity (LLC-PK1) [µg/mL] | selectivity ratio [6] | growth inhibition (GI) (Pichia kudriavzevii) |
| --- | --- | --- | --- | --- | --- | --- | --- | --- | --- | --- | --- | --- | --- | --- | --- | --- | --- | --- | --- | --- |
| COC(=O)[C@H](CCCNC(=N)N)NC(=O)[C@H](Cc1c[nH]c(-c2ccc(-c3ccccc3)cc2)n1)NC(=O)OC(C)(C)C | 10 (≈ 17.3 µM) | > 10 | inactive | > 10 | > 2 | > 2 | 10 (≈ 17.3 µM) | 4.91 (≈ 8.5 µM) | > 2 | > 10 | inactive | > 2 | > 10 | inactive | > 10 | > 2 | inactive | > 10 | > 2 | inactive |
| COC(=O)[C@H](CCCNC(=N)N)NC(=O)[C@H](Cc1c[nH]c(-c2cccc3ccccc23)n1)NC(=O)OC(C)(C)C | 2.5 (≈ 4.53 µM) | > 10 | inactive | > 10 | > 8 | > 8 | 2.5 (≈ 4.53 µM) | 1.25 (≈ 2.27 µM) | > 8 | > 10 | inactive | > 8 | > 10 | inactive | > 10 | > 8 | inactive | > 10 | > 8 | inactive |
| N[C@@H](Cc1c[nH]c2ccccc12)C(=O)N[C@@H](Cc1c[nH]c(-c2ccccc2)n1)C(=O)NCc1ccccc1 | 5 (≈ 9.87 µM) | > 10 | inactive | > 10 | > 4.9 | > 4.9 | 5 (≈ 9.87 µM) | 2.04 (≈ 4.03 µM) | > 4.9 | > 10 | inactive | > 4.9 | > 10 | inactive | > 10 | > 4.9 | inactive | > 10 | > 4.9 | inactive |
| COC(=O)[C@H](Cc1c[nH]c(-c2ccccc2)n1)NC(=O)[C@@H](N)Cc1c[nH]c2ccccc12 | 20 (≈ 46.4 µM) | > 10 | inactive | > 10 | > 1.3 | > 1.3 | 20 (≈ 46.4 µM) | 7.97 (≈ 18.5 µM) | > 1.3 | > 10 | inactive | > 1.3 | > 10 | inactive | > 10 | > 1.3 | inactive | > 10 | > 1.3 | inactive |
| COC(=O)[C@H](Cc1c[nH]c(-c2ccc(-c3ccccc3)cc2)n1)NC(=O)[C@@H](N)Cc1c[nH]c2ccccc12 | 10 (≈ 19.7 µM) | > 10 | inactive | > 10 | > 2.6 | > 2.6 | 20 (≈ 39.4 µM) | 3.82 (≈ 7.53 µM) | > 2.6 | > 10 | inactive | > 2.6 | > 10 | inactive | > 10 | > 2.6 | inactive | > 10 | > 2.6 | inactive |

From ChEMBL document CHEMBL3132745, “Synthesis and Antimicrobial Activities of His(2-aryl)-Arg and Trp-His(2-aryl) Classes of Dipeptidomimetics” (Medchemcomm, 2014)
